The target of the test is T1, Beta-galactoside-binding lectin (Gallus gallus, UniProt P07583).
T1 sequence (P07583 whole entry): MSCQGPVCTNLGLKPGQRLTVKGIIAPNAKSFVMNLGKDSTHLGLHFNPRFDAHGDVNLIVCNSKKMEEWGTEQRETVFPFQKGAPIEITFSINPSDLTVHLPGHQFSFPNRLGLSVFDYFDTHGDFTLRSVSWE
Kind of test: Inhibition of binding of biotinylated chicken galectin-1B to surface immobilized asialofetuin by solid phase assay. A digest of the protocol: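 Asialofetuin was adsorbed to microtiter wells at a constant coating amount, and its N-glycans served as ligand. Biotinylated lectin at a lectin-specific concentration was added with inhibitor. IC50 (mM) was normalized to lactose, and potency was expressed relative to free lactose. Assays were run in triplicate across up to five independent series.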

Each structure is given as a SMILES string.

`OC[C@H]1O[C@@H](O[C@H]2[C@H](O)[C@@H](O)[C@H](O)O[C@@H]2CO)[C@H](O)[C@@H](O)[C@H]1O` [Lactose, anhydrous] showed an IC50 of 4 mM.

As a reminder, the IC50 is the concentration that gives 50% inhibition. Lower therefore signals higher potency.

Source of the values: BindingDB's records for doi:10.1016/j.bmcl.2011.11.010 (Ludwig-Maximilians-University Munich, 2011).
